In ChEMBL document CHEMBL2311375, “Synthesis and characterization of a small analogue of the anticancer natural product leinamycin” (Bioorg Med Chem, 2013):
Activity calls are given as the source filed them. The rule behind the calls is not given here.

Legend:
[1] = Induction of oxidative supercoiled double-stranded plasmid DNA strand (unknown origin) cleavage at 250 uM after 3 to 15 hrs using ethidium bromide staining by agarose gel electrophoresis in presence of 375 uM 2-mercaptoethanol
Summary of the method: (§1)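 Supercoiled plasmid DNA (30 μM bp) incubated 3–15 h at 37 °C in sodium phosphate buffer (50 mM, pH 7) with 10% v/v acetonitrile. Final concentrations: compound 250 μM, 2-mercaptoethanol 375 μM where added. Catalase (100 μg/mL) added before compound where used. Forms I and II resolved on 0.9% agarose gel (80 V, 3 h, 1x TAE), stained with ethidium bromide, visualized by UV and quantified by image analysis. Breaks per plasmid S = −ln f1, f1 = fraction form I.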

[2] = Induction of supercoiled double-stranded plasmid DNA strand (unknown origin) cleavage at 250 uM after 3 to 15 hrs using ethidium bromide staining by agarose gel electrophoresis; summary of the method: as §1
[3] = Induction of oxidative supercoiled double-stranded plasmid DNA strand (unknown origin) cleavage at 250 uM after 3 to 15 hrs using ethidium bromide staining by agarose gel electrophoresis in presence of 375 uM 2-mercaptoethanol and catalase; summary of the method: as §1

With CC(C)=CCCC1(C)CC(=O)S[S+]1[O-] (mixture of isomers) the Activity [1] was “Active”, the Activity [2] was “inactive” and the Activity [3] was “inactive”.

In the case of CC(C)=CCCC1(C)CC(=O)S[S+]1[O-] (single isomer, unassigned), the Activity [1] is reported as “Active”, the Activity [2] is reported as “inactive” and the Activity [3] is reported as “inactive”.

In the case of O=c1s[s+]([O-])c2ccccc12 (configuration not stated), the Activity [1] is reported as “Active”, the Activity [2] is reported as “inactive” and the Activity [3] is reported as “inactive”.

With CC(C)=CCCC1(C)CC(=O)S[S+]1[O-] (configuration not stated) the Activity [1] was “Active”, the Activity [2] was “inactive” and the Activity [3] was “inactive”.
